Screens from PubChem BioAssay.
Only a selection was taken, and hits are over-represented in it overall.
ABCG2 inh: human ABCG2 inhibition, ABCB1 as counter-screen; IgMXP3 cells, JC-1 efflux, flow cytometry; inhibition, % at 6.6 µM; 190,000 compounds, 0.1% hits; Q9UNQ0;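 active = inhibition above 80%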;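 also: 0% = DMSO and 100% = nicardipine control wells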
Target sequence (Q9UNQ0 whole entry, looked up): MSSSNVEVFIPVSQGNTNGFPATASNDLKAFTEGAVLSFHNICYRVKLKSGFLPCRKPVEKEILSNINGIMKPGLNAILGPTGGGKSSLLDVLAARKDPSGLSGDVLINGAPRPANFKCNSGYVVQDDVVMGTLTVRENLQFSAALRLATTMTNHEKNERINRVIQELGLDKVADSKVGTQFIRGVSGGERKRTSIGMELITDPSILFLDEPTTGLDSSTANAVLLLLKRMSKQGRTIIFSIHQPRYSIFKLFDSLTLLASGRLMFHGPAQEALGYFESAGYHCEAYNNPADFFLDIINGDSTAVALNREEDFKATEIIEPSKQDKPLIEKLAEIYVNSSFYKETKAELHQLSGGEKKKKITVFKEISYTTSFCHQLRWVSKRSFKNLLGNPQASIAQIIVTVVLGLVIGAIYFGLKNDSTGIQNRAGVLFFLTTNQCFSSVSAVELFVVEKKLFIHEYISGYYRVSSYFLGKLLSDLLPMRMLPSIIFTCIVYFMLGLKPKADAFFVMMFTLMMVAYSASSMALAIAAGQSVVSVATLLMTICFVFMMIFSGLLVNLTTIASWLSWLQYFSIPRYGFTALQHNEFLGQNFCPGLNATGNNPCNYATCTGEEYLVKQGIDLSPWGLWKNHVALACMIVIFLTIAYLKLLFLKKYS
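Test system: IgMXP3 cells (ABCG2) mixed with DDAO far-red-labelled CCRF-Adr cells (ABCB1). Reagent: JC-1 transporter substrate. Compound dosing: single test compound dose, 6.6 µM final. Times: 10 min compound exposure, 25 °C. Detection: flow cytometry of retained JC-1 fluorescence. Read-out basis: efflux inhibition in percent versus controls. Controls: nicardipine and DMSO wells.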
Avidin bead fluor: avidin bead compound fluorescence profile; Avidin beads, compound fluorescence 488/530 nm, flow cytometry; active compounds read high; fluorescence (KMESF) at 10 µM; 220,000 compounds, 0.38% hits; AID 1775; in the data active = fluorescence above about 47
ABCB1 inh: inhibitors of human ABCB1 transporter, ABCG2 counter-screen; 190,000 compounds, 0.067% hits; P08183; CCRF-Adr cells, JC-1 efflux, flow cytometry; inhibition, % at 6.6 µM; in the data active = inhibition above about 40%;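 also: 0% = vehicle and 100% = reference inhibitor; higher value means more JC-1 retained so stronger ABCB1 efflux block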
PKD1 inh: PKD1 (human) kinase inhibition; PKD1 kinase fluorescence polarization assay; inhibition, % (no concentration beside the values); 200,000 compounds, 0.056% hits
Lmaj promast: inhibitors of Leishmania major promastigote growth. Leishmania major promastigotes, resazurin fluorescence viability. inhibition, % at 10 µM. 200,000 compounds, 9% hits;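 also: promastigotes grown with compound for 44 hours at 28 °C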
GSH bead fluor: compound fluoresces at 488/530 nm on GSH beads. GSH beads flow cytometry, compound fluorescence 488/530 nm; active compounds read high. fluorescence (KMESF) at 10 µM. 190,000 compounds, 0.25% hits. AID 1776; in the data active = fluorescence above about 89;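 also: glutathione beads carrying GST-tagged Bcl family fusion proteins plus one bare bead set; values are compound well signal with DMSO vehicle wells as background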
The depositor's hits bear a star; nt = no result given. Rule as the data show it, unless noted: active = inhibition above about 50%; inactive = the rest.

SMILES	ABCG2 inh	Avidin bead fluor	ABCB1 inh	PKD1 inh	Lmaj promast	GSH bead fluor
CCOCCCNCc1ccc(Cl)cc1	5	8	0	-8	69*	18
Cc1ccc(C(=O)Oc2cccnc2)cc1[N+](=O)[O-]	21	4	1	-8	-6	9
CCC(C)(C)NC(=O)c1ccc(Sc2nncn2C)c([N+](=O)[O-])c1	37	12	2	1	50*	4
CC1=C(C(=O)Nc2ccccc2)C(c2ccc(Cl)cc2)n2c(s/c(=C/c3cccc(OCC(=O)O)c3)c2=O)=N1 (centres undefined)	-4	9	-1	-4	5	10
CCOc1ccc(-n2cc(C(=O)Nc3cccc(OC)c3)c3cc(OC)c(OC)cc3c2=O)cc1	2	6	1	-5	66*	14
O=C(NNc1nc2cc3c(cc2s1)OCO3)c1ccc(F)cc1	-2	nt	0	8	77*	15
O=C(CC(=O)NC1CCCCC1)N/N=C/c1ccccc1F	-1	10	0	-7	5	14
CCn1cc(C(=O)O)c(=O)c2cc(F)c(N3CCN(C(=S)Nc4ccccc4OC)CC3)cc21	nt	5	nt	nt	nt	nt
Cc1cc(C)cc(N=Cc2[nH]c3ccc(Br)c(Cl)c3c2O)c1	-4	10	0	-7	-1	11
CCCCOc1ccc(Cl)cc1CSc1nnc(CC)n1N	1	5	0	-3	88*	38
Cc1ccccc1NC(=S)NCCc1ccccc1	0	5	0	-7	0	13
CC(C)C(=O)NNS(=O)(=O)c1ccccc1[N+](=O)[O-]	3	7	0	-10	54*	4
O=C1c2ccccc2NC(c2ccc3c(c2)OCCO3)N1c1ccc2c(c1)OCCO2 (centres undefined)	2	8	1	-12	18	262*
COc1cccc(CN2CCN(C3CCN(c4ccccc4F)CC3)CC2CCO)c1 (centres undefined)	3	18	1	6	95*	14
Cn1c(SCCS(=O)(=O)c2ccc(Cl)cc2)nnc1-c1ccccc1	5	9	1	12	100*	28
Cc1ccc(-c2nc(CSc3nc4ccccc4c(=O)n3CCO)cs2)cc1	-4	14	1	-13	62*	9
O=C(CNC1CCCC1)Nc1ccc(N2CCCCCC2)cc1	2	13	1	-7	85*	10
c1ccc(CN2CCCC3(CCCN(Cc4nc(CC5CC5)no4)C3)C2)cc1 (centres undefined)	-1	2	0	1	6	16
C/C(=N\NC(=O)C1COc2ccccc2O1)c1ccccn1 (centres undefined)	29	10	1	-9	99*	10
CC(=O)c1ccc(OC(=O)c2cc3ccccc3oc2=O)cc1	5	10	0	-7	2	5
CCCn1c(NC(=O)c2ccc(Cl)c(S(=O)(=O)N3CCCC3)c2)nc2ccccc21	5	13	1	-1	72*	29
COc1cc(Cl)nn(-c2ccccc2)c1=O	0	2	0	0	6	8
O=S(=O)(c1ccccc1)N1CCN(C2CCCCCCC2)CC1	1	10	0	0	45	32
COc1ccc(S(=O)(=O)N[C@@H](Cc2ccc(Cl)cc2)C(=O)N2CC[C@@]3(O)CCCC[C@H]3C2)cc1	4	16	2	-3	86*	10
CC(C)[C@H](NC(=O)CCCn1nnc2ccccc2c1=O)C(=O)O	nt	6	nt	nt	nt	nt
SMILES	ABCG2 inh	Avidin bead fluor	ABCB1 inh	PKD1 inh	Lmaj promast	GSH bead fluor
O=C(Nc1nc(-c2ccc(S(=O)(=O)N3CCCC3)cc2)cs1)c1ccco1	1	34	0	-4	97*	7
Cc1nnc(SCC(=O)NC23CC4CC(CC(C4)C2)C3)s1	3	8	1	-3	0	17
COc1ccc(S(=O)(=O)Nc2nncs2)cc1	-2	49*	0	-3	-6	20
Cc1nc(C(F)(F)F)c(C(=O)N/N=C(\N)c2ccccn2)s1	1	22	0	6	96*	10
Cc1cc(/C=C(\C#N)C(=O)Nc2ccc(Cl)cc2)c(C)n1-c1ccc(N2CCOCC2)c([N+](=O)[O-])c1	-2	3	0	15	100*	12
O=C(CSc1nnc(-c2ccc(Br)cc2)n1CCc1ccccc1)NC1CCS(=O)(=O)C1 (centres undefined)	7	12	0	-6	4	14
CCn1cc(Cl)c(C(=O)Nc2nc3ccccc3n2CCN2CCCCC2)n1	0	7	0	-6	4	24
COc1cccc(Cn2cnc3c(NS(=O)(=O)c4ccc(Cl)cc4)c(C)c(C)cc32)c1	2	2	1	-3	50*	45
O=C(NNc1nc2cc3c(cc2s1)OCCO3)c1ccc(F)cc1	-3	22	-1	-3	-6	11
CCOC(=O)c1c(C)oc2ccc(OC(=O)COc3c(F)c(F)c(F)c(F)c3F)cc12	2	10	1	22	-6	29
CC(C)(C)[C@H]1C=C(C(=O)NCc2nc3ccccc3[nH]2)O[C@@H](OCc2ccc(CO)cc2)C1	nt	7	nt	nt	nt	nt
CCN(c1ccccc1)S(=O)(=O)c1ccc(Cl)c(NC(=O)CN(C)C2CCN(C)CC2)c1	nt	6	nt	nt	nt	nt
CC(C)OCCCNC1=C(Cl)C(=O)c2ccccc2C1=O	nt	6	nt	nt	nt	nt
CN(CC/C=C1/c2ccccc2CSc2ccccc21)CCCO	10	5	2	-14	56*	6
COC(=O)c1cc(=O)n(CCc2ccccc2)c(=Nc2ccc(F)cc2)s1	6	4	1	-8	90*	25
CCCc1cc(=O)[nH]c(Nc2ccc3c(c2)OCCO3)n1	17	10	1	-1	-8	15
O=C(CCl)N1N=C(c2cccs2)CC1c1ccco1 (centres undefined)	3	10	1	-5	96*	25
Cc1nc(N2CCc3ccccc3C2)[nH]c(=O)c1Cc1ccccc1	6	11	1	8	-5	13
CCOC(=O)CSc1nc2ccccc2c(=O)n1C1CCCC1	14	91*	1	0	-4	34
CCCCN(C)C1CCN(C(=S)Nc2cccc(OC)c2)CC1	1	5	0	1	80*	18
CC1(C)CC(=O)C2=C(C1)Oc1ncn(Cc3ccco3)c(=N)c1C2c1ccccc1 (centres undefined)	2	34	3	0	4	11
COc1cccc(C2SCC(=O)N2c2ccc(Cl)cc2)c1OC (centres undefined)	8	12	4	-3	67*	5
Cc1nc2c(=O)n(C)c(=O)n(C)c2nc1Cl	12	18	1	5	100*	12
O=C(CSc1nnc(-c2ccc(Cl)cc2Cl)n1C1CCCCC1)N1CCCC1	2	36	2	-13	7	14
CCOC(=O)CSC1=C(C#N)C(c2ccco2)C(C(=O)Nc2cccc(C(F)(F)F)c2)=C(C)N1 (centres undefined)	8	18	1	5	5	38
CC(=O)Nc1ccc(Nc2ncnc3c2cnn3-c2cccc(C)c2)cc1	1	15	0	-11	75*	24
